FGF22 binding – shifts melting point of recombinant human FGF22; Q9HCT0; recombinant FGF22 thermal shift, SYPRO orange fluorescence; percent of sucrose octasulfate shift, DMSO zero; activity (Tm shift, normalised), % at 9.99 µM; actives 1.5% (n = 340,000);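 active = mean Tm shift, scaled 0 neutral to 100 positive control, at about 1.3% or above, every replicate too, limit read from the data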
SIRT5 block – sirtuin-5 (human) deacylase inhibition; Q9NXA8; Purified SirT5, succinyl-peptide AMC, trypsin-coupled fluorescence; inhibition, % at 15 µM; actives 1.1% (n = 330,000); AID 652115; in the data active = inhibition above about 15%
E-sel inducer – induces E-selectin expression in human endothelial cells | actives 0.37% (n = 260,000) | activation, % at 7.58 µM | AID 686992 | P16581 | HUVEC E-selectin immunofluorescence imaging; normalized: neutral wells 0, TNF-alpha wells 100;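 active = mean E-selectin-positive cell signal at least 10% of the positive control, reached in at least 60% of replicates, without over 20% cell loss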
Target sequence (P16581 whole entry, looked up): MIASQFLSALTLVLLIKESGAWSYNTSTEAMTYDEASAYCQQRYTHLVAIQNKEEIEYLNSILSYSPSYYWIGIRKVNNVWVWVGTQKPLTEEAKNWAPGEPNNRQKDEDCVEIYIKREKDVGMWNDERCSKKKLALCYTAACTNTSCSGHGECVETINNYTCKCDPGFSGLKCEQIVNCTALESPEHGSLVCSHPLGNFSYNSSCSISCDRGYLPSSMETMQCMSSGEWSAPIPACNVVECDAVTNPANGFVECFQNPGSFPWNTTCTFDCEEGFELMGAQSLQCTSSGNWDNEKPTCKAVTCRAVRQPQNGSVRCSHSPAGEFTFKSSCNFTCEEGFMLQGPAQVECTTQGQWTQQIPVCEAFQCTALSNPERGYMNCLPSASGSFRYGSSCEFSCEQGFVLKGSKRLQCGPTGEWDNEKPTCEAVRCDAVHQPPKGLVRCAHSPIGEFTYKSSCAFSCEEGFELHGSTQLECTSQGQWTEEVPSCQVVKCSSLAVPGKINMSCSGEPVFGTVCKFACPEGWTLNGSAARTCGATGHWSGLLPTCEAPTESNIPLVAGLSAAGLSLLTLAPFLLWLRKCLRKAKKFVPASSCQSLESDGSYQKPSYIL
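assay system = HUVEC, human umbilical vein endothelial cells | input = 3,000 HUVEC seeded per well | medium = EGM-2 growth medium on 0.1% gelatin-coated wells | dosing = one compound dose added by pin transfer | signal = immunofluorescence imaging | read-out basis = % PE-positive cells | control set = TNF-alpha, DMSO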
Ecoli rRNA inh – selective bacterial rRNA inhibition in E. coli. GFP signal change (wild-type ribosome), % (test concentration not listed). actives 1.6% (n = 350,000). E. coli WT GFP vs humanized-ribosome RFP mutants, fluorescence, 24 h; stronger effect = lower value; DMSO median 0, no signal -100. AID 720706;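 active = significant combined selectivity score with lowered wild-type GFP, culture density cut under 30%, mutant RFP and density less affected; inactive = any of these conditions unmet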
C2C12 statin – suppression of simvastatin myotoxicity | C2C12 myotubes + simvastatin, ATP luminescence, 48 h; scaled: DMSO 0, geranylgeraniol control 100 | actives 0.78% (n = 330,000) | AID 602340 | rescue of ATP level, % at 7.49 µM;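 active = mean ATP rescue above about 67%, or every replicate alone reaching that limit, limit read from the data, passing the limit was not always enough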;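 also: myotubes were challenged with 10 µM simvastatin during compound exposure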
FN deposit inh – fibronectin deposition inhibition. inhibition, % at 12.6 µM. actives 0.086% (n = 350,000). AH1F fibroblasts, Alexa488-fibronectin deposition fluorescence, overnight;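 active = mean inhibition across replicates of 30% or more, regardless of how many single replicates reach that level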;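 also: positive control wells lacked labelled fibronectin entirely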
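Material: AH1F fibroblasts assembling fluorescent fibronectin matrix; amount: 10000 AH1F cells/well; medium: DMEM, 2% serum; reagent: Alexa488-fibronectin, 24 nM final in well; dosing: single compound dose, delivered by pin transfer; incubation: 1 h adhesion, overnight exposure; detection: fluorescence after three HBSS washes, excitation 485 nm, emission 525 nm; measure: fibronectin deposition inhibition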
* hit, by the source's call; . = not tested or not shown. Only some compounds are listed: those with a hit (about 4% of all), similar ones and a draw of the others.

SMILES	FGF22 binding	SIRT5 block	E-sel inducer	Ecoli rRNA inh	C2C12 statin	FN deposit inh
C[C@@]12CCC=C[C@H]1[C@H](c1ccc3ccccc3c1Br)N(Cc1ccccc1)C2=O	0.0	.	-0.3	8.5	77.7*	-3.8
Cc1ccc(-c2nc3ccccc3c(=O)n2NC(=O)COc2ccccc2)cc1	0.0	3.3	-0.2	.	.	2.2
C[C@@H]1CN([C@@H](C)CO)C(=O)c2cccc(NC(=O)Nc3ccc(C(F)(F)F)cc3)c2O[C@@H]1CN(C)Cc1ccc(-c2ccccc2)cc1	0.0	2.2	-0.1	4.1	-105.2	.
CCCSc1nc2c(c(=O)[nH]c(=O)n2C)n1C	.	.	.	.	91.6*	-3.7
Nc1ccc(-c2nc3ccc(N)cc3[nH]2)cc1	-0.1	-14.8	-0.1	-15.5	.	-11.1
C[C@H](CO)N1C[C@H](C)[C@H](CN(C)Cc2ccc(Oc3ccccc3)cc2)Oc2ccc(NC(=O)Cc3ccccc3)cc2C1=O	0.3	43.0*	0.0	-4.6	-131.2	10.4
C[C@@H]1CN([C@H](C)CO)C(=O)c2cccc(NC(=O)Nc3ccc(C(F)(F)F)cc3)c2O[C@H]1CN(C)C(=O)Nc1cccc2ccccc12	0.0	27.2*	1.1	0.1	.	10.9
O=C(N[C@@H]1CC[C@@H](CCn2cc(Cc3ccccc3)nn2)O[C@@H]1CO)c1cnccn1	0.1	-6.9	-0.3	-0.3	-5.2	.
CCC(=O)N(c1ccc(C(=O)O)cc1)c1nc(-c2ccc(OC)cc2)c(C)s1	43.7*	.	.	16.4	.	.
Cc1noc(C)c1NC(=O)N(C)C[C@H]1OCCCC[C@H](C)Oc2ccc(NC(=O)NC(C)C)cc2C(=O)N([C@H](C)CO)C[C@@H]1C	-0.4	5.3	-0.1	2.7	.	.
COc1ccc(C(C)C)cc1S(=O)(=O)NCC1CCCO1 (centres undefined)	-0.2	15.3*	.	-0.7	17.0	0.0
COc1cc(OC)c(C=CC(=O)c2ccccc2O)c(OC)c1	0.2	.	0.2	8.6	4.0	-4.2
CC(C)NC(=O)Nc1cccc2c1O[C@H](CN(C)C(=O)NC(C)C)[C@@H](C)CN(C)C2=O	.	.	.	0.3	.	3.7
CCOC=C1C(=O)N(C(C)=O)c2cc(OC)c(OC)cc21	43.0*	.	0.1	2.0	7.1	3.5
COc1cc(C(=O)Nc2ccncc2)cc(OC)c1OC	-0.1	0.5	.	0.9	-25.4	.
O=C(Cc1ccccc1)NCCSCc1ccc(Cl)cc1	.	.	.	.	-5.7	.
CCC(=O)N(C)C[C@@H]1Oc2ncc(C#Cc3ccncc3)cc2C(=O)N([C@@H](C)CO)C[C@H]1C	0.0	-4.5	0.7	3.1	20.0	-11.3
CCN1C(C)=C(C)S/C1=C1\SC(=S)N(C2CCCCC2)C1=O	44.1*	1.6	.	7.1	.	6.9
CCCNC(=O)C1(C)CCCN(Cc2cccc(Oc3ccccc3)c2)C1 (centres undefined)	0.1	20.4*	0.0	-23.4	-14.3	-1.6
CCCCC(=O)Nc1ccc2c(c1)nc(CCNC(=O)c1ccco1)n2C	0.6	22.9*	0.5	0.1	-12.8	-0.7
CCc1ccc([C@@H]2CC=C(C(=O)O)[C@H](c3ccc(Cl)cc3)N2S(=O)(=O)c2ccc(C)cc2)cc1	0.5	10.9	-0.1	-36.8	12.3	4.5
Cc1nn2c(NCc3ccccn3)c3c(nc2c1-c1ccccc1)CCC3	-0.2	-1.5	0.1	-29.0	.	-2.7
CN(C(=O)c1ccccc1Cl)c1ccccc1C(=O)NCc1ccccc1	-0.5	-2.7	-0.1	-1.0	-2.7	1.9
Cc1cc(=O)[nH]c(N/N=C/c2c(C)nn(-c3ccccc3)c2C)n1	0.2	-1.3	0.0	-3.8	-12.9	-6.2
CCCNC(=O)NC(=O)CSc1nnc(C)n1N	.	.	.	.	79.7*	.
SMILES	FGF22 binding	SIRT5 block	E-sel inducer	Ecoli rRNA inh	C2C12 statin	FN deposit inh
C[C@@H]1CN([C@@H](C)CO)C(=O)CCCn2cc(nn2)CO[C@@H]1CN(C)C(=O)Nc1ccc(F)cc1	0.1	3.1	0.7	0.2	-2.3	-3.5
CCCNC(=O)[C@H]1[C@H](CO)[C@H]2Cn3c(cccc3=O)[C@H]2N1C(=O)C1CC1	.	-4.1	-0.3	2.0	.	.
COc1ccc(-c2csc(C(NC(C)=O)c3cccc(F)c3)n2)cc1 (centres undefined)	-0.2	.	0.2	4.7	76.1*	-8.2
CCOC(=O)C1=C(CS(=O)(=O)c2ccccc2)NC(=O)NC1c1ccccc1 (centres undefined)	.	.	.	.	-8.3	-0.3
CC(=O)Nc1ccc(S(=O)(=O)N2CCN(Cc3ccccc3[N+](=O)[O-])CC2)cc1	43.9*	0.1	.	-18.8	.	-1.1
CCN(C[C@@H]1[C@@H](c2ccccc2)[C@@H](CO)N1C(C)=O)C(=O)c1ccccn1	-0.3	9.1	-0.1	1.8	-5.5	-0.3
COc1ccc(CN(C)C[C@@H]2OCCCC[C@H](C)Oc3ccc(NS(=O)(=O)c4cn(C)cn4)cc3C(=O)N([C@@H](C)CO)C[C@H]2C)cc1	-0.6	-1.3	0.2	1.0	.	.
CC(=O)c1ccc(N(C(=O)CNC(=O)c2ccco2)C(C(=O)NC2CCCC2)c2ccc(C)o2)cc1 (centres undefined)	-0.3	-0.9	33.3*	1.0	8.7	5.0
O=C(c1coc2ccc(O)c(CN3CCOCC3)c12)C1CC1	.	.	.	.	.	9.9
C[C@H](CO)N1C[C@H](C)[C@H](CN(C)C(=O)C2CC2)Oc2cc(-c3cccc(C#N)c3)ccc2S1(=O)=O	-0.1	-0.6	0.4	-10.4	-24.2	0.0
O=c1[nH]cnc2scc(-c3ccsc3)c12	.	.	.	.	117.2*	.
CN(CCOc1ccccc1)C(=O)c1cc([N+](=O)[O-])cc([N+](=O)[O-])c1	-0.1	26.9*	1.3	20.8	.	5.9
Cc1cc(C)n(-c2cccc(CN(C)Cc3nc(-c4cnccn4)no3)c2)n1	43.8*	-2.4	.	12.3	1.1	14.2
COCCNC(=O)C(c1ccc(C)o1)N(Cc1ccc(OC)cc1)C(=O)Cn1nnc2ccccc21 (centres undefined)	.	.	.	.	103.8*	-9.8
CCO[C@H]1OC(C(=O)N2CCCC2)=C[C@@H](c2ccc3c(c2)OCO3)[C@@H]1CCCO	-0.3	2.8	.	.	.	.
O=C(C[C@H]1C[C@@H]2c3cc(NC(=O)c4ccc5c(c4)OCO5)ccc3O[C@@H]2[C@H](CO)O1)NCCc1ccccc1	0.0	-0.7	-0.2	-5.8	-3.0	.
Clc1cccc(Cl)c1/C=N/Nc1c(Cl)cncc1Cl	-0.1	-6.1	1.1	-16.4*	.	1.2
Cc1cc(C)cc(NC(=S)NCCCO)c1	-0.2	3.2	.	4.7	.	-3.9
CN(C)c1ccc(C=c2c3ccccc3n3c2c2ccccc2[n+]3C)cc1	-0.5	-0.5	.	.	.	0.2

Screens from PubChem.
